Laboratory results from ChEMBL document CHEMBL3271979, “Inhibition of solid tumors by nitrosoureas. 1. Lewis lung carcinoma” (1977).
Active and inactive are the calls of the source. The rule behind the calls is not given here.

Key:
Mus musculus [1] = assay: Antitumor activity against mouse advanced Lewis lung carcinoma allografted in BDF1 mouse assessed as complete regression of established tumor at 41 mg/kg, ip administered as single dose on 7th day post-tumor implantation; type: functional, organism-based; design: dose 41 mg/kg
How it was run: (§1)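 BDF1 mice (C57Blk/6 × DBA/2) implanted sc by trocar with Lewis lung tumor fragments of about 40 mg, taken only from bacteriologically sterile donor tumors. Mice bearing tumors of about 400 mg (day 6-7) were selected. Each received a single ip dose on day 7, at or below the LD10 in normal mice. Groups were of 10 mice. Tumor weight was taken from calipers as w = ab²/2, measured at least twice weekly. Matched non-tumor mice served as toxicity controls.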

Mus musculus [2] = assay: Antitumor activity against mouse advanced Lewis lung carcinoma allografted in BDF1 mouse assessed as disease cure at 41 mg/kg, ip administered as single dose on 7th day post-tumor implantation measured for 80 days post-drug treatment; type: functional, organism-based; design: dose 41 mg/kg; how it was run: as §1
Mus musculus [3] = assay: Antitumor activity against mouse advanced Lewis lung carcinoma allografted in ip dosed BDF1 mouse assessed as disease cure administered as single dose on day 6 or 7 post-tumor implantation; type: functional, organism-based; how it was run: as §1
Mus musculus [4] = assay: Antitumor activity against mouse advanced Lewis lung carcinoma allografted in BDF1 mouse assessed as complete regression of established tumor at 27 mg/kg, ip administered as single dose on 7th day post-tumor implantation; type: functional, organism-based; design: dose 27 mg/kg; how it was run: as §1
[5] = Antitumor activity against mouse advanced Lewis lung carcinoma allografted in BDF1 mouse assessed as increase in host life span at 41 mg/kg, ip administered as single dose on 7th day post-tumor implantation; type: functional; settings: route intraperitoneal
How it was run: (§2)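 BDF1 mice (C57Blk/6 × DBA/2) implanted sc by trocar with about 40 mg Lewis lung tumor fragments from bacteriologically sterile donors. Advanced-disease groups held tumors of about 400 mg by day 6-7, sized by caliper (w = ab²/2). Single ip injection on day 7, in water or saline vehicle, at or below the LD10 in normal mice. Tumors measured at least twice weekly.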

Mus musculus [6] = assay: Antitumor activity against mouse advanced Lewis lung carcinoma allografted in ip dosed BDF1 mouse assessed as complete regression of established tumor administered as single dose on day 6 or 7 post-tumor implantation; type: functional, organism-based; how it was run: as §1
Mus musculus [7] = assay: Antitumor activity against mouse advanced Lewis lung carcinoma allografted in BDF1 mouse assessed as disease cure at 27 mg/kg, ip administered as single dose on 7th day post-tumor implantation measured for 80 days post-drug treatment; type: functional, organism-based; design: dose 27 mg/kg; how it was run: as §1
[8] = Antitumor activity against mouse advanced Lewis lung carcinoma allografted in BDF1 mouse assessed as increase in host life span at 27 mg/kg, ip administered as single dose on 7th day post-tumor implantation; type: functional; settings: route intraperitoneal; how it was run: as §2
[9] = Antitumor activity against mouse advanced Lewis lung carcinoma allografted in ip dosed BDF1 mouse assessed as increase in host lifespan administered as single dose on day 6 or 7 post-tumor implantation; type: functional
How it was run: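 Advanced Lewis lung model: about 40 mg fragments implanted sc by trocar into BDF1 mice, and mice with tumors of about 400 mg (day 6-7) selected. Tumor weight from calipers, w = ab²/2. Agent given as one ip dose in distilled water or physiological saline. Nontumor-bearing mice received matching doses as toxicity controls.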

Mus musculus [10] = assay: Antitumor activity against mouse advanced Lewis lung carcinoma allografted in BDF1 mouse assessed as disease cure at 67 mg/kg, ip administered as single dose on 7th day post-tumor implantation measured for 80 days post-drug treatment; type: functional, organism-based; design: dose 67 mg/kg; how it was run: as §1
[11] = Antitumor activity against mouse advanced Lewis lung carcinoma allografted in BDF1 mouse assessed as increase in host life span at 67 mg/kg, ip administered as single dose on 7th day post-tumor implantation; type: functional; settings: route intraperitoneal; how it was run: as §2
[12] = Antitumor activity against mouse advanced Lewis lung carcinoma allografted in BDF1 mouse assessed as increase in host life span at 90 mg/kg, ip administered as single dose on 7th day post-tumor implantation; type: functional; settings: route intraperitoneal; how it was run: as §2
Mus musculus [13] = assay: Antitumor activity against mouse advanced Lewis lung carcinoma allografted in BDF1 mouse assessed as disease cure at 90 mg/kg, ip administered as single dose on 7th day post-tumor implantation measured for 80 days post-drug treatment; type: functional, organism-based; design: dose 90 mg/kg; how it was run: as §1
[14] = Antitumor activity against mouse advanced Lewis lung carcinoma allografted in BDF1 mouse assessed as increase in host life span at 50 mg/kg, ip administered as single dose on 7th day post-tumor implantation; type: functional; settings: route intraperitoneal; how it was run: as §2
Mus musculus [15] = assay: Antitumor activity against mouse advanced Lewis lung carcinoma allografted in BDF1 mouse assessed as disease cure at 40 mg/kg, ip administered as single dose on 7th day post-tumor implantation measured for 80 days post-drug treatment; type: functional, organism-based; design: dose 40 mg/kg; how it was run: as §2
Mus musculus [16] = assay: Antitumor activity against mouse advanced Lewis lung carcinoma allografted in BDF1 mouse assessed as disease cure at 50 mg/kg, ip administered as single dose on 7th day post-tumor implantation measured for 80 days post-drug treatment; type: functional, organism-based; design: dose 50 mg/kg; how it was run: as §2
[17] = Antitumor activity against mouse advanced Lewis lung carcinoma allografted in BDF1 mouse assessed as increase in host life span at 40 mg/kg, ip administered as single dose on 7th day post-tumor implantation; type: functional; settings: route intraperitoneal; how it was run: as §2
Mus musculus [18] = assay: Antitumor activity against mouse early Lewis lung carcinoma allografted in ip dosed BDF1 mouse assessed as disease cure administered as single dose on 1 or 2 days post-tumor implantation measured for 80 days post-drug treatment; type: functional
How it was run: (§3)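 BDF1 mice implanted sc by trocar with ~40 mg Lewis lung fragments from sterile donor tumors. A single ip dose was given on day 1 or 2 after implant, in water or saline vehicle. Cures were scored in animals observed for at least 80 days after treatment. Drug-toxicity controls were matched non-tumor-bearing mice monitored for body weight and deaths.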

[19] = Antitumor activity against mouse advanced Lewis lung carcinoma allografted in BDF1 mouse assessed as increase in host life span at 144 mg/kg, ip administered as single dose on 7th day post-tumor implantation; type: functional; settings: route intraperitoneal; how it was run: as §2
[20] = Ratio of ED50 for antitumor activity against mouse L1210 cells allografted in ip dosed mouse to LD10 for mouse
Mus musculus [21] = assay: Antitumor activity against mouse early Lewis lung carcinoma allografted in ip dosed BDF1 mouse administered as single dose on 1 or 2 days post-tumor implantation measured for 80 days post-drug treatment; type: functional, organism-based; how it was run: as §3
Mus musculus [22] = assay: Antitumor activity against mouse advanced Lewis lung carcinoma allografted in BDF1 mouse assessed as disease cure at 144 mg/kg, ip administered as single dose on 7th day post-tumor implantation measured for 80 days post-drug treatment; type: functional, organism-based; design: dose 144 mg/kg; how it was run: as §1
[23] = Antitumor activity against mouse advanced Lewis lung carcinoma allografted in BDF1 mouse assessed as increase in host life span at 29 mg/kg, ip administered as single dose on 7th day post-tumor implantation; type: functional; settings: route intraperitoneal; how it was run: as §2
[24] = Antitumor activity against mouse advanced Lewis lung carcinoma allografted in BDF1 mouse assessed as increase in host life span at 30 mg/kg, ip administered as single dose on 7th day post-tumor implantation; type: functional; settings: route intraperitoneal; how it was run: as §2

With `O=NN(CCF)C(=O)NC1CSCSC1` as the compound, how does the inhibition (Mus musculus [1]) read?
The inhibition was “inactive”.

And the Activity (Mus musculus [2])?
Its Activity is “inactive”.

What about the Activity (Mus musculus [3]) of the same compound?
Its Activity is “inactive”.

And the inhibition (Mus musculus [4])?
The inhibition was “inactive”.

What about the ILS at 41 mg/kg [5] of the same compound?
Its ILS at 41 mg/kg is 21%.

What about the inhibition (Mus musculus [6]) of the same compound?
Its inhibition is “inactive”.

What about the Activity (Mus musculus [7]) of the same compound?
The Activity was “inactive”.

What about the ILS at 27 mg/kg [8] of the same compound?
Its ILS at 27 mg/kg is 40%.

And the ILS [9]?
Its ILS is >25%.

For `CC[C@H]1CC[C@H](NC(=O)N(CCCl)N=O)CC1`, which Activity (Mus musculus [10]) is on record?
The Activity was “inactive”.

And the Activity (Mus musculus [3])?
Its Activity is “inactive”.

What about the ILS at 67 mg/kg [11] of the same compound?
The ILS at 67 mg/kg was 17%.

What about the inhibition (Mus musculus [6]) of the same compound?
The inhibition was “Active”.

For `O=NN(CCCl)C(=O)N[C@H]1CCCC[C@H]1Cl` (relative stereo), which Activity (Mus musculus [3]) is on record?
Its Activity is “inactive”.

What about the ILS at 90 mg/kg [12] of the same compound?
Its ILS at 90 mg/kg is 62%.

What about the Activity (Mus musculus [13]) of the same compound?
The Activity was “inactive”.

What about the ILS [9] of the same compound?
The ILS was >25%.

Which ILS at 50 mg/kg [14] does the source give for `O=NN(CCCl)C(=O)NC1CCCCC1` [LOMUSTINE] here?
Its ILS at 50 mg/kg is 15%.

What about the Activity (Mus musculus [3]) of the same compound?
The Activity was “inactive”.

What about the inhibition (Mus musculus [6]) of the same compound?
The inhibition was “Active”.

What about the Activity (Mus musculus [15]) of the same compound?
The Activity was “inactive”.

And the Activity (Mus musculus [16])?
Its Activity is “inactive”.

And the ILS at 40 mg/kg [17]?
Its ILS at 40 mg/kg is 31%.

Which results are given for `O=NN(CCCl)C(=O)NC1C2CC3CC(C2)CC1C3` (stereo not drawn)?
Activity (Mus musculus [18]): inactive; ILS at 144 mg/kg [19]: 19%; Ratio [20]: 0.6; Activity (Mus musculus [3]): inactive; Activity (Mus musculus [21]): inactive; Activity (Mus musculus [22]): inactive; inhibition (Mus musculus [6]): Active

Which Activity (Mus musculus [3]) does the source give for `CCOC(=O)[C@H]1CC[C@H](NC(=O)N(CCCl)N=O)CC1` here?
Its Activity is “Active”.

What about the ILS at 29 mg/kg [23] of the same compound?
The ILS at 29 mg/kg was 75%.

What about the ILS at 30 mg/kg [24] of the same compound?
Its ILS at 30 mg/kg is 68%.
